# Assays:
# [1] = Oral bioavailability in Sprague-Dawley rat at 3 mg/kg by HPLC analysis; assay type: ADME, organism-based; details: in vivo
# [2] = Dose normalized AUC (0 to last) in BALB/c mouse at 10 mg/kg, po by HPLC analysis; assay type: ADME, organism-based; details: in vivo
# [3] = Metabolic stability in Sprague-Dawley rat liver microsomes assessed as parent compound remaining at 10 uM preincubated for 10 mins in water bath followed by NADPH addition and measured after 60 mins by LC-MS/MS analysis; assay type: ADME, Microsome; details: read-out: Stability
# [4] = molecular target: Phosphatidylinositol 4,5-bisphosphate 3-kinase catalytic subunit gamma isoform (Mus musculus, UniProt Q9JHG7); test: Inhibition of PI3Kgamma in mouse RAW264.7 cells assessed as reduction in AKT phosphorylation at residue S473 treated with mouse C5a component and measured after 3 mins
# [5] = Protein binding in human plasma measured after 4 hrs by LC-MS/MS analysis; assay type: ADME, cell-free; details: read-out: PPB (converted)
# [6] = Clearance in CD-1 mouse cryopreserved hepatocytes incubated for 10 mins under shaking condition by LC-MS/MS analysis; assay type: ADME, cell-based, Hepatocyte; details: read-out: CLH
# [7] = Metabolic stability in CD-1 mouse liver microsomes assessed as parent compound remaining at 10 uM preincubated for 10 mins in water bath followed by NADPH addition and measured after 60 mins by LC-MS/MS analysis; assay type: ADME, Microsome; details: read-out: Stability
# [8] = Metabolic stability in human liver microsomes assessed as parent compound remaining at 10 uM preincubated for 10 mins in water bath followed by NADPH addition and measured after 60 mins by LC-MS/MS analysis; assay type: ADME, Microsome; details: read-out: Stability
# [9] = molecular target: T1, Phosphatidylinositol 4,5-bisphosphate 3-kinase catalytic subunit alpha isoform (Homo sapiens, UniProt P42336); test: Inhibition of PI3Kalpha in human BT474 cells expressing P3KCA mutant assessed as reduction in AKT phosphorylation at residue S473 incubated for 2 hrs followed by insulin addition by ELISA; assay type: cell-based; details: bt-474
# Summary of the method: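 Akt phosphorylation was measured in the PIK3CA mutant human breast ductal carcinoma BT-474 cell line, used as a PI3Kα-sensitive cellular readout. IC50 determined.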
# Target sequence in this assay (P42336 whole entry, looked up, canonical isoform): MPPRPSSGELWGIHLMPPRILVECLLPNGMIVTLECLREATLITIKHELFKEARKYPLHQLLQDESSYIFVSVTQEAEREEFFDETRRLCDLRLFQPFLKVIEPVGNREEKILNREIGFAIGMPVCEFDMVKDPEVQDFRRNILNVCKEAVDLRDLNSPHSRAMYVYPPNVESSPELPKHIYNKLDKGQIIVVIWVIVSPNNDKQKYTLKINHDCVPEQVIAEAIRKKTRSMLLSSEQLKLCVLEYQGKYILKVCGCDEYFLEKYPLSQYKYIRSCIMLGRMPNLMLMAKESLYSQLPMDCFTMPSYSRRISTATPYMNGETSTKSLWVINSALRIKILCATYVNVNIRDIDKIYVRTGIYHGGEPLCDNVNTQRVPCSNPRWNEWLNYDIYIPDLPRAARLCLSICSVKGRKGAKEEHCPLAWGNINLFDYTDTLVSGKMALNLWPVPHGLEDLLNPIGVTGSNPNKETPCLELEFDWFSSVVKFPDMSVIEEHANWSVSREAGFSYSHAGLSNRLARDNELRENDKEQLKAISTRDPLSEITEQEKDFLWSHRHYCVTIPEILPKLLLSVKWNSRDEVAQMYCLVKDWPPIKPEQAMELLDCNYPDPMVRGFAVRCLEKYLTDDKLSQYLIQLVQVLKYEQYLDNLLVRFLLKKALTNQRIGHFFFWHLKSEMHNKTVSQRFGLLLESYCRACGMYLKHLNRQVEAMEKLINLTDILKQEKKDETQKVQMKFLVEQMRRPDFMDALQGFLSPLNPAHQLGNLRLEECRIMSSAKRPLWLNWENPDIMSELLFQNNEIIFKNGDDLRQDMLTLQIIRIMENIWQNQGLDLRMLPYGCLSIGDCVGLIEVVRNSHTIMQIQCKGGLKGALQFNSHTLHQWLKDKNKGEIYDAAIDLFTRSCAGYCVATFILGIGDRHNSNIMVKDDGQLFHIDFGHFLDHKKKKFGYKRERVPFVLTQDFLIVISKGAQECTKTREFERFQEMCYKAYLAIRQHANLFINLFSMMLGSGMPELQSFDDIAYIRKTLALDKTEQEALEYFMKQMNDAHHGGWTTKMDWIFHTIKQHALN
# [10] = Clearance in Beagle dog cryopreserved hepatocytes incubated for 10 mins under shaking condition by LC-MS/MS analysis; assay type: ADME, cell-based, Canis lupus familiaris, Hepatocyte; details: read-out: CLH
# [11] = Inhibition of PI3K in human MCF7 cells assessed as reduction in AKT phosphorylation at residue S473 incubated for 2 hrs followed by insulin addition by ELISA; assay type: cell-based; details: MCF7, 2 h
# [12] = Clearance in BALB/c mouse at 1 mg/kg, […] by HPLC analysis; assay type: ADME, organism-based; details: in vivo
# [13] = Volume of distribution in BALB/c mouse at 1 mg/kg, iv by HPLC analysis; details: in vivo
# [14] = Half life in BALB/c mouse at 1 mg/kg, iv by HPLC analysis; details: in vivo
# Mus musculus [15] = test: In vivo inhibition of PI3K in BALB/c nude mouse xenografted with PI3KCA mutant human BT474 cells assessed as reduction in AKT phosphorylation at 15 to 40 mg/kg, po administered once daily by Western blot analysis; assay type: functional, organism-based; details: BT-474, TDE = time-dependent effect
# Summary of the method: (§1)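 Mice bearing BT-474 subcutaneous xenografts were dosed orally in vehicle 0.5% MC + 0.2% Tween 80. Tumor Akt phosphorylation was assessed for time and dose dependence.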
# [16] = Clearance in Sprague-Dawley rat at 1 mg/kg, iv by HPLC analysis; assay type: ADME, organism-based; details: in vivo
# BT-474 [17] = test: Antitumor activity against PI3KCA mutant human BT474 cells xenografted in BALB/c nude mouse assessed as tumor growth inhibition at 15 mg/kg, po administered once daily and measured after 30 days by caliper method relative to control; assay type: functional; details: BT-474, po, 720 h, read-out: TGI
# [18] = Metabolic stability in Beagle dog liver microsomes assessed as parent compound remaining at 10 uM preincubated for 10 mins in water bath followed by NADPH addition and measured after 60 mins by LC-MS/MS analysis; assay type: ADME, Canis lupus familiaris, Microsome; details: read-out: Stability
# [19] = Metabolic stability in cynomolgus monkey liver microsomes assessed as parent compound remaining at 10 uM preincubated for 10 mins in water bath followed by NADPH addition and measured after 60 mins by LC-MS/MS analysis; assay type: ADME, Macaca fascicularis, Microsome; details: read-out: Stability
# [20] = Oral bioavailability in BALB/c mouse at 10 mg/kg by HPLC analysis; assay type: ADME, organism-based; details: in vivo
# [21] = Cmax in BALB/c mouse at 10 mg/kg, po by HPLC analysis; assay type: ADME, organism-based; design: dose 10 mg/kg, route oral; details: in vivo
# [22] = Volume of distribution in Sprague-Dawley rat at 1 mg/kg, iv by HPLC analysis; assay type: ADME, organism-based; details: in vivo
# BT-474 [23] = test: Antitumor activity against PI3KCA mutant human BT474 cells xenografted in BALB/c nude mouse assessed as tumor growth inhibition at 30 mg/kg, po administered once daily for 21 days by caliper method relative to control; assay type: functional; details: BT-474, po, 504 h, read-out: TGI
# Summary of the method: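 BT-474 (PIK3CA mutant human breast ductal carcinoma) subcutaneous xenografts in Balb/c nude mice. Oral dosing once daily for 21 days. Vehicle 0.5% MC + 0.2% Tween 80. Read-out is tumor growth inhibition.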
# [24] = molecular target: T1, Phosphatidylinositol 4,5-bisphosphate 3-kinase catalytic subunit alpha isoform; test: Inhibition of PI3Kalpha (unknown origin) using PIP2:3PS peptide as substrate preincubated for 15 mins followed by ATP addition at Km concentration and further incubated for 150 mins by ADP-Glo assay
# Target sequence in this assay (P42336 whole entry, canonical isoform): as the sequence (P42336 whole entry, looked up, canonical isoform) above
# BT-474 [25] = test: Antitumor activity against PI3KCA mutant human BT474 cells xenografted in po dosed BALB/c nude mouse assessed as tumor growth inhibition administered once daily and measured after 30 days by caliper method; assay type: functional, organism-based
# Mus musculus [26] = test: In vivo inhibition of PI3K in po dosed BALB/c nude mouse xenografted with PI3KCA mutant human BT474 cells assessed as reduction in AKT phosphorylation administered once daily measured after 1 to 4 hrs by Western blot analysis; assay type: functional, organism-based; details: BT-474; summary of the method: as §1
# [27] = molecular target: Phosphatidylinositol 4,5-bisphosphate 3-kinase catalytic subunit beta isoform (Homo sapiens, UniProt P42338); test: Inhibition of PI3Kbeta in human MDA-MB-468 cells assessed as reduction in AKT phosphorylation at residue S473 measured after 30 mins by sandwich ELISA
# Chain of Phosphatidylinositol 4,5-bisphosphate 3-kinase catalytic subunit beta isoform (P42338 whole entry, canonical isoform): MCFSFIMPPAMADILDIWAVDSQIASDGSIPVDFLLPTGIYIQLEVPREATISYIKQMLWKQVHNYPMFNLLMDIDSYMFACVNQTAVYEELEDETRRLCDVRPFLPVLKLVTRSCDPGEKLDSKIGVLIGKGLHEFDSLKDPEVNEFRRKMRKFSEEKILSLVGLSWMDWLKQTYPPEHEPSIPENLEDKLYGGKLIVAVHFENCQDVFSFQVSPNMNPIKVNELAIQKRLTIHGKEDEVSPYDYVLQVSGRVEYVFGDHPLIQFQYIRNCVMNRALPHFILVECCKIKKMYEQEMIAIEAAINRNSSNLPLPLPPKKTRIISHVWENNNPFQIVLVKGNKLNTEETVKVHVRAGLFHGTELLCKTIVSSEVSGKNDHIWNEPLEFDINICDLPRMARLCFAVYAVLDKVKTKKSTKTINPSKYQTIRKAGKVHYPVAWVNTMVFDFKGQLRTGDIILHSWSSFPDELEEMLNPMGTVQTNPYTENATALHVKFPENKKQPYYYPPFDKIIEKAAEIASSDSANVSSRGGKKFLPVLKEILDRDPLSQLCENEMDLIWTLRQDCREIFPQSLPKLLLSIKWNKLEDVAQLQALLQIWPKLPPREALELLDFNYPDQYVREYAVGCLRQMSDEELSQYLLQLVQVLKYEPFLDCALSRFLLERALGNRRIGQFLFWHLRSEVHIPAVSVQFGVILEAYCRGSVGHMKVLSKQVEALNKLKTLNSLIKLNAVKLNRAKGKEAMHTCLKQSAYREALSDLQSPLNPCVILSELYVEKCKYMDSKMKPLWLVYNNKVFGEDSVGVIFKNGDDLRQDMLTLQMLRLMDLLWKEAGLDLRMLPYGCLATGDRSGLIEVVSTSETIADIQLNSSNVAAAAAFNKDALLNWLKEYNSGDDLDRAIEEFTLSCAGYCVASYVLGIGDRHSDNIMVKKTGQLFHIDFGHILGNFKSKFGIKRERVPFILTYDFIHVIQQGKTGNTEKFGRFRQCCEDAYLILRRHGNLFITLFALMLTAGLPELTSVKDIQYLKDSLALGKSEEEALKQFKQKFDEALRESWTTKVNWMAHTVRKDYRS
# Chain of Phosphatidylinositol 4,5-bisphosphate 3-kinase catalytic subunit gamma isoform (Q9JHG7 whole entry, canonical isoform): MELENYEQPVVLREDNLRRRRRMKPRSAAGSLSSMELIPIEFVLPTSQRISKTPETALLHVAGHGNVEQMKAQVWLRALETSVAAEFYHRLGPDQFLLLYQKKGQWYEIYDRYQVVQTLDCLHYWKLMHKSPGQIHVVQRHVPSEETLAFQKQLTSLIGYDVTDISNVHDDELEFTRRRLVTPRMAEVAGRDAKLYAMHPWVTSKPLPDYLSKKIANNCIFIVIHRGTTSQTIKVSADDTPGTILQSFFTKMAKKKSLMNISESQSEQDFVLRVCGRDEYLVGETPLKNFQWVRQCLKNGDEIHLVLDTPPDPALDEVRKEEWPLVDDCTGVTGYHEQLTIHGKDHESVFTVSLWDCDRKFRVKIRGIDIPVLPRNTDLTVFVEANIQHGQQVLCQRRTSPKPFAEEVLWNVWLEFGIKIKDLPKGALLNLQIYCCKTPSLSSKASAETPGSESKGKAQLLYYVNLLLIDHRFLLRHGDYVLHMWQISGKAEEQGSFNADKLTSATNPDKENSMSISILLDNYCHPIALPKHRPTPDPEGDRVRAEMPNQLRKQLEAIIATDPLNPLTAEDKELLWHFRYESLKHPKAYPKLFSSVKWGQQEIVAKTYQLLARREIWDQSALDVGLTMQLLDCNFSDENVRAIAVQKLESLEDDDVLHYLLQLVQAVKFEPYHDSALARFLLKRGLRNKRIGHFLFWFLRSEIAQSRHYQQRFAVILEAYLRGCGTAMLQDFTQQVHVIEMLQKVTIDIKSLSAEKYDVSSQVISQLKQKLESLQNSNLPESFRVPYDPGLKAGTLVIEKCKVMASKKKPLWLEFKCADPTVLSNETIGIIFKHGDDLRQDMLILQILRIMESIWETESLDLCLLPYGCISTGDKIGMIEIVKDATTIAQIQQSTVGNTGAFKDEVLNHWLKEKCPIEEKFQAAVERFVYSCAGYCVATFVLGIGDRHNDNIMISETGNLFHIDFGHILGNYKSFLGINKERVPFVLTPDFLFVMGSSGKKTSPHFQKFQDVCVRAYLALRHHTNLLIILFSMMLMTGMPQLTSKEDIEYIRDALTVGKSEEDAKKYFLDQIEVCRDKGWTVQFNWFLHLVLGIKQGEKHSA
smiles,measurement,setting,value
CNC(=O)[C@H](C)Cn1cnc2ccc(-c3cnc(OC)c(NS(=O)(=O)c4ccc(F)cc4Cl)c3)cc2c1=O,bioavailability,[1],46.9%
same,AUClast/dose,[2],3090 nM·h
same,"remaining at 1 h, 10 µM",[3],32%
same,IC50,[4],> 10000 nM
same,fraction unbound at 4 h,[5],0.014
same,CLint scaled,[6],642 mL/min/kg
same,"remaining at 1 h, 10 µM",[7],32.7%
same,"remaining at 1 h, 10 µM",[8],44.6%
same,IC50,[9],12.1 nM
same,CLint scaled,[10],< 44 mL/min/kg
same,IC50,[11],32.9 nM
same,CL/F,[12],4.2 mL/min/kg
same,Vd,[13],0.179 L/kg
same,half-life,[14],58 min
same,inhibition,Mus musculus [15],Tde
same,clearance,[16],5.28 mL/min/kg
same,inhibition in vivo at 15 mg/kg,BT-474 [17],62.5%
same,"remaining at 1 h, 10 µM",[18],53.9%
same,"remaining at 1 h, 10 µM",[19],13.7%
same,bioavailability,[20],59.4%
same,Cmax,[21],37 µM
same,Vd,[22],0.321 L/kg
same,inhibition in vivo at 30 mg/kg,BT-474 [23],73%
same,IC50,[24],1.8 nM
same,TGI,BT-474 [25],Dose-dependent effect
same,inhibition,Mus musculus [26],Dose-dependent effect
same,IC50,[27],1390 nM
